Measurements pooled from the literature.
Target: Mitogen-activated protein kinase 13 (MAPK13, Homo sapiens, UniProt O15264)
One construct used (O15264 1-365): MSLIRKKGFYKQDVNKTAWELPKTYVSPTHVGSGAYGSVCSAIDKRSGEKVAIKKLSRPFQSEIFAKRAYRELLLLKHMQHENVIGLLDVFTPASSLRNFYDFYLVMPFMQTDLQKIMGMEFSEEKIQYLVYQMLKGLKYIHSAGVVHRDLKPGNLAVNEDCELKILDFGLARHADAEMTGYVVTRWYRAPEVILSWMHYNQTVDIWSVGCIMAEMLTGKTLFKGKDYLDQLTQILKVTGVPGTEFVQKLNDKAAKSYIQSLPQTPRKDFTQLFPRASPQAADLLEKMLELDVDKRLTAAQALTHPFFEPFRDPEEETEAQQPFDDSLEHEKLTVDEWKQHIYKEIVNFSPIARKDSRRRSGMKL

SMILES | effect on | action | technique | tested at | endpoint | result
N#CC1(c2ccccn2)CCN(Cc2cc(C(=O)O)c(=O)n3ccccc23)CC1 | cell-free assay |  | competition with immobilised ligand | 1 µM | remaining binding | 100%
Cn1cc(-c2cccc(N3CCc4c(sc5c4CC(C)(C)C5)C3=O)c2CO)cc(Nc2ccncn2)c1=O | enzyme activity | inhibitor |  | 1 µM | inhibition | 5%
Cc1nn(C)cc1-c1nc2c(N3CCN(Cc4ccc(Cl)cc4)CC3)c(Cl)cnc2[nH]1 | binding |  | competition with immobilised ligand | 1 µM | remaining binding | 100%
O=c1[nH]c2ccccc2n1C1CCN(Cc2ccc(-c3[nH]c4cc5ncnc5cc4nc3-c3ccccc3)cc2)CC1 | cell-free assay |  |  | 0.5 µM | remaining signal | 102%
COc1ncccc1-c1cnn2ccc(N3CCN(C(=O)OC(C)C)CC3)nc12 | binding |  | competition with immobilised ligand | 1 µM | remaining binding | 100%
COc1cc(Nc2ncc(F)c(Nc3ccc4c(n3)NC(=O)C(C)(C)O4)n2)cc(OC)c1OC | binding |  | competition with immobilised ligand | 10 µM | inhibition | 100%
CC(C)(C)c1cc(C=C(C#N)C#N)cc(Br)c1O | enzyme activity | inhibitor |  | 0.5 µM | remaining activity | 98.5%
Cn1cc(-c2cc(F)cc(N3CCn4c(cc5c4CCCC5)C3=O)c2CO)cc(Nc2ccc(N3CCN(C4COC4)CC3)cn2)c1=O | enzyme activity | inhibitor |  | 0.1 µM | inhibition | 15%
Cn1cncc1[C@](O)(COc1ccc(C#N)cc1-c1ccc(OC(F)(F)F)cc1)c1ccc(C#N)cc1 | cell-free assay |  | competition with immobilised ligand | 1 µM | remaining binding | 87%
